In ChEMBL document CHEMBL2407075, “Sulphonamido-quinoxalines: search for anticancer agent” (Eur J Med Chem, 2013):

Key:
Format in all cases: functional
IGROV-1 = experiment: Growth inhibition of human IGROV1 cells assessed as cell growth at 10^-7 M after 48 hrs by sulforhodamine B assay; conditions: IGROV-1, 48 h, read-out: Activity
786-0 [1] = experiment: Growth inhibition of human 786-0 cells after 48 hrs by sulforhodamine B assay; conditions: 786-0, 48 h, read-out: LC50 (the source's name)
Summary of the method: (§1)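 Adherent cells in RPMI 1640 with 5% FBS and 2 mM L-glutamine were plated at 5000–40,000 cells/well and grown 24 h. Five concentrations (0.01–100 µM, DMSO stock) were added for 48 h at 37 °C. Cells were fixed with cold TCA (10% final) and stained with SRB, read at 515 nm. GI50 came from log concentration–growth curves against time-zero and control plates.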

SN12C = experiment: Growth inhibition of human SN12C cells assessed as cell growth at 10^-7 M after 48 hrs by sulforhodamine B assay; conditions: read-out: Activity
[2] = Growth inhibition of human HCC2998 cells assessed as cell growth at 10^-7 M after 48 hrs by sulforhodamine B assay; conditions: HCC 2998, 48 h, read-out: Activity
Summary of the method: (§2)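 Five-dose screen at NCI. Cells in RPMI 1640 with 5% FBS and 2 mM L-glutamine, seeded at 5000–40,000 cells/well and grown 24 h at 37 °C, 5% CO2 before dosing, with time-zero plates TCA-fixed. Drug diluted from DMSO stock to 0.01, 0.1, 1, 10 and 100 µM final, 48 h. Cells fixed with cold TCA (10% final), stained with 0.4% SRB and read at 515 nm. Percent growth from Tz, control and test absorbances; GI50, TGI and LC50 from dose-response curves.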

SF-268 = experiment: Growth inhibition of human SF268 cells assessed as cell growth at 10^-8 M after 48 hrs by sulforhodamine B assay; conditions: SF-268, 48 h, read-out: Activity
SK-OV-3 = experiment: Growth inhibition of human SKOV3 cells assessed as cell growth at 10^-4 M after 48 hrs by sulforhodamine B assay; conditions: SK-OV-3, 48 h, read-out: Activity
SF-539 [3] = experiment: Growth inhibition of human SF539 cells after 48 hrs by sulforhodamine B assay; conditions: SF-539, 48 h; for CC50: read-out: LC50 (the source's name); summary of the method: as §1
MDA-MB-231 = experiment: Growth inhibition of human MDA-MB-231 cells assessed as cell growth at 10^-6 M after 48 hrs by sulforhodamine B assay; conditions: MDA-MB-231, 48 h, read-out: Activity
RXF 393 [4] = experiment: Growth inhibition of human RXF393 cells assessed as cell growth at 10^-5 M after 48 hrs by sulforhodamine B assay; conditions: RXF 393, 48 h, read-out: Activity
M14 = experiment: Growth inhibition of human M14 cells assessed as cell growth at 10^-7 M after 48 hrs by sulforhodamine B assay; conditions: M14, 48 h, read-out: Activity
786-0 [5] = experiment: Growth inhibition of human 786-0 cells assessed as cell growth at 10^-6 M after 48 hrs by sulforhodamine B assay; conditions: 786-0, 48 h, read-out: Activity
Summary of the method: (§3)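 Five-dose NCI-60 run (0.01, 0.1, 1, 10 and 100 µM, as 10-fold dilutions from a DMSO stock made at 400× the top final level). Cells were grown in RPMI 1640 with 5% FBS and 2 mM glutamine and plated for 24 h. They were then exposed for 48 h at 37 °C and 5% CO2. TCA fixation was followed by SRB staining with A515 read-out. Percent growth was taken relative to time-zero and control plates.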

MOLT-4 [6] = experiment: Growth inhibition of human MOLT4 cells assessed as cell growth at 10^-5 M after 48 hrs by sulforhodamine B assay; conditions: MOLT-4, 48 h, read-out: Activity
MOLT-4 [7] = experiment: Growth inhibition of human MOLT4 cells assessed as cell growth at 10^-4 M after 48 hrs by sulforhodamine B assay; conditions: MOLT-4, 48 h, read-out: Activity
OVCAR-8 = experiment: Growth inhibition of human OVCAR8 cells assessed as cell growth at 10^-8 M after 48 hrs by sulforhodamine B assay; conditions: OVCAR-8, 48 h, read-out: Activity
SF-539 [8] = experiment: Growth inhibition of human SF539 cells assessed as cell growth at 10^-5 M after 48 hrs by sulforhodamine B assay; conditions: SF-539, 48 h, read-out: Activity
KM12 = experiment: Growth inhibition of human KM12 cells assessed as cell growth at 10^-8 M after 48 hrs by sulforhodamine B assay; conditions: KM12, 48 h, read-out: Activity
[9] = Growth inhibition of human HCC2998 cells assessed as cell growth at 10^-4 M after 48 hrs by sulforhodamine B assay; conditions: HCC 2998, 48 h, read-out: Activity; summary of the method: as §2
SNB-19 [10] = experiment: Growth inhibition of human SNB19 cells after 48 hrs by sulforhodamine B assay; conditions: SNB-19, 48 h; for CC50: read-out: LC50 (the source's name); summary of the method: as §1
SNB-75 [11] = experiment: Growth inhibition of human SNB75 cells after 48 hrs by sulforhodamine B assay; conditions: SNB-75, 48 h; for CC50: read-out: LC50 (the source's name)
Summary of the method: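 Five-dose NCI 60 screen at 0.01, 0.1, 1, 10 and 100 µM, 48 h exposure after 24 h preincubation, in RPMI 1640 with 5% FBS and 2 mM glutamine. Fixed with TCA (10% final for adherent cells, 16% for suspension cells), stained with SRB, A515 read. Percent growth uses time-zero (Tz), control and treated plates. GI50, TGI and LC50 are read from the dose-response curves.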

CAKI-1 = experiment: Growth inhibition of human CAKI-1 cells assessed as cell growth at 10^-5 M after 48 hrs by sulforhodamine B assay; conditions: CAKI-1, 48 h, read-out: Activity; summary of the method: as §3
SNB-75 [12] = experiment: Growth inhibition of human SNB75 cells assessed as cell growth at 10^-6 M after 48 hrs by sulforhodamine B assay; conditions: SNB-75, 48 h, read-out: Activity
RXF 393 [13] = experiment: Growth inhibition of human RXF393 cells assessed as cell growth at 10^-6 M after 48 hrs by sulforhodamine B assay; conditions: RXF 393, 48 h, read-out: Activity
MDA-MB-435 = experiment: Growth inhibition of human MDA-MB-435 cells assessed as cell growth at 10^-5 M after 48 hrs by sulforhodamine B assay; conditions: MDA-MB-435, 48 h, read-out: Activity
K562 = experiment: Growth inhibition of human K562 cells assessed as cell growth at 10^-6 M after 48 hrs by sulforhodamine B assay; conditions: K562, 48 h, read-out: Activity
RXF 393 [14] = experiment: Growth inhibition of human RXF393 cells assessed as cell growth at 10^-7 M after 48 hrs by sulforhodamine B assay; conditions: RXF 393, 48 h, read-out: Activity
NCI-H460 = experiment: Growth inhibition of human NCI-H460 cells assessed as cell growth at 10^-6 M after 48 hrs by sulforhodamine B assay; conditions: NCI-H460, 48 h, read-out: Activity
NCI-H322M = experiment: Growth inhibition of human NCI-H322M cells assessed as cell growth at 10^-7 M after 48 hrs by sulforhodamine B assay; conditions: read-out: Activity
SNB-19 [15] = experiment: Growth inhibition of human SNB19 cells assessed as cell growth at 10^-8 M after 48 hrs by sulforhodamine B assay; conditions: SNB-19, 48 h, read-out: Activity

SMILES: O=S(=O)(Nc1ccc(Cl)cc1)c1ccc2nc(-c3ccccc3)c(-c3ccccc3)nc2c1
- growth at 0.1 µM (IGROV-1): 101%
- CC50 (786-0 [1]): > 100 µM
- growth at 0.1 µM (SN12C): 96%
- growth at 0.1 µM [2]: 99%
- growth at 0.01 µM (SF-268): 94%
- growth at 100 µM (SK-OV-3): 65%
- TGI (SF-539 [3]): > 100 µM
- CC50 (SF-539 [3]): > 100 µM
- growth at 1 µM (MDA-MB-231): 83%
- growth at 10 µM (RXF 393 [4]): -41%
- growth at 0.1 µM (M14): 85%
- growth at 1 µM (786-0 [5]): 93%
- growth at 10 µM (MOLT-4 [6]): -39%
- growth at 100 µM (MOLT-4 [7]): 68%
- growth at 0.01 µM (OVCAR-8): 96%
- growth at 10 µM (SF-539 [8]): 5%
- growth at 0.01 µM (KM12): 103%
- growth at 100 µM [9]: 85%
- TGI (SNB-19 [10]): > 100 µM
- CC50 (SNB-19 [10]): > 100 µM
- GI50 (SNB-75 [11]): 2.12 µM
- TGI (SNB-75 [11]): > 100 µM
- CC50 (SNB-75 [11]): > 100 µM
- growth at 10 µM (CAKI-1): -35%
- growth at 1 µM (SNB-75 [12]): 69%
- growth at 1 µM (RXF 393 [13]): 98%
- growth at 10 µM (MDA-MB-435): -25%
- growth at 1 µM (K562): 95%
- growth at 0.1 µM (RXF 393 [14]): 103%
- growth at 1 µM (NCI-H460): 94%
- growth at 0.1 µM (NCI-H322M): 98%
- growth at 0.01 µM (SNB-19 [15]): 100%

SMILES: O=S(=O)(Nc1ccccn1)c1ccc2nc(-c3ccccc3)c(-c3ccccc3)nc2c1
- growth at 0.1 µM (IGROV-1): 104%
- CC50 (786-0 [1]): > 100 µM
- growth at 0.1 µM (SN12C): 93%
- growth at 0.1 µM [2]: 100%
- growth at 0.01 µM (SF-268): 93%
- growth at 100 µM (SK-OV-3): 37%
- TGI (SF-539 [3]): > 100 µM
- CC50 (SF-539 [3]): > 100 µM
- growth at 1 µM (MDA-MB-231): 89%
- growth at 10 µM (RXF 393 [4]): -44%
- growth at 0.1 µM (M14): 89%
- growth at 1 µM (786-0 [5]): 96%
- growth at 10 µM (MOLT-4 [6]): -29%
- growth at 100 µM (MOLT-4 [7]): 48%
- growth at 0.01 µM (OVCAR-8): 100%
- growth at 10 µM (SF-539 [8]): 7%
- growth at 0.01 µM (KM12): 91%
- growth at 100 µM [9]: 64%
- TGI (SNB-19 [10]): > 100 µM
- CC50 (SNB-19 [10]): > 100 µM
- GI50 (SNB-75 [11]): 2.23 µM
- TGI (SNB-75 [11]): > 100 µM
- CC50 (SNB-75 [11]): > 100 µM
- growth at 10 µM (CAKI-1): -11%
- growth at 1 µM (SNB-75 [12]): 75%
- growth at 1 µM (RXF 393 [13]): 96%
- growth at 10 µM (MDA-MB-435): -25%
- growth at 1 µM (K562): 82%
- growth at 0.1 µM (RXF 393 [14]): 109%
- growth at 1 µM (NCI-H460): 94%
- growth at 0.1 µM (NCI-H322M): 102%
- growth at 0.01 µM (SNB-19 [15]): 100%
